Here are results for five compounds from ChEMBL document CHEMBL2057169, “Discovery of novel tricyclic compounds as squalene synthase inhibitors” (Bioorg Med Chem, 2012).

Assay [1] has as its system marmosets. The assay can be described thus: Lipid lowering effect in marmosets assessed as reduction in plasma HDL-cholesterol level at 100 mg/kg, po administered once daily for 7 days. The class given is functional. Particulars: Callitrichinae sp., in Callithrix jacchus, 168 h. In outline: (§1)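 Common marmosets, n = 8 per group, matched for body weight and plasma lipids. They were dosed orally at 100 mg/kg in 0.5% methylcellulose (5 ml/kg) once daily for 7 days. Nonfasted blood was drawn before dosing and the morning after the last dose. HDL was precipitated, then its cholesterol assayed enzymatically; non-HDL = total minus HDL cholesterol. Change was expressed relative to pre-values.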

In assay [2] the test system is marmosets. The assay can be described thus: Lipid lowering effect in marmosets assessed as reduction in plasma non HDL-cholesterol level at 100 mg/kg, po administered once daily for 7 days. The assay is classed as functional. Conditions: Callitrichinae sp., in Callithrix jacchus, 168 h. In outline:
as §1

Assay [3] relates to marmosets. Put plainly: Lipid lowering effect in marmosets assessed as reduction in plasma triglyceride level at 100 mg/kg, po administered once daily for 7 days. The assay is classed as functional. Particulars: Callitrichinae sp., in Callithrix jacchus, 168 h. The gist of the method: as §1
For assay [4], the system named is marmosets. Put plainly: Lipid lowering effect in marmosets assessed as reduction in plasma total cholesterol level at 100 mg/kg, po administered once daily for 7 days. Conditions: Callitrichinae sp., in Callithrix jacchus, 168 h. The assay is classed as functional. In outline:
as §1

The test system of assay [5] is Hepatocyte. Put plainly: Inhibition of cholesterol synthesis in rat hepatocytes assessed as formation of cholesterol using [14C]mevalonolactone as substrate after 1 hr by radioactivity assay. The assay is classed as functional, cell-based. The gist of the method:
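Rat hepatocytes isolated by two-step portal-vein perfusion (EGTA buffer, then 0.05% collagenase). Cells were kept if viability was over 80% by trypan blue and seeded at 10^6 cells/well in DMEM with 10% LPDS. Next day they got 5% LPDS medium with inhibitor at 0–3000 nM for 1 h at 37 °C, then [14C]mevalonolactone for 1 h. Lysates were saponified, [14C]cholesterol corrected by [3H]cholesterol recovery and BCA protein, and % inhibition taken versus 0 nM wells. Triplicate wells; three experiments.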

For assay [6], the system named is Rattus norvegicus. Put plainly: Inhibition of cholesterol synthesis in Wistar rat liver assessed as reduction of [14C]-cholesterol level at 3 mg/kg, po administered as single dose measured after 1 hr by liquid scintillation counting. The assay is classed as functional. The gist of the method: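 Male Wistar rats, 6 weeks old, n = 4-6, dosed orally at 3 mg/kg in 0.5% methylcellulose, with equimolar NaOH or NaHCO3 added; vehicle-only controls. At 1 h, [14C]mevalonic acid (5 µCi/5 ml/kg) was given ip, and rats were killed 1 h later.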

The target of assay [7] is T1, Squalene synthase (Rattus norvegicus, UniProt Q02769).
T1 sequence (Q02769 whole entry): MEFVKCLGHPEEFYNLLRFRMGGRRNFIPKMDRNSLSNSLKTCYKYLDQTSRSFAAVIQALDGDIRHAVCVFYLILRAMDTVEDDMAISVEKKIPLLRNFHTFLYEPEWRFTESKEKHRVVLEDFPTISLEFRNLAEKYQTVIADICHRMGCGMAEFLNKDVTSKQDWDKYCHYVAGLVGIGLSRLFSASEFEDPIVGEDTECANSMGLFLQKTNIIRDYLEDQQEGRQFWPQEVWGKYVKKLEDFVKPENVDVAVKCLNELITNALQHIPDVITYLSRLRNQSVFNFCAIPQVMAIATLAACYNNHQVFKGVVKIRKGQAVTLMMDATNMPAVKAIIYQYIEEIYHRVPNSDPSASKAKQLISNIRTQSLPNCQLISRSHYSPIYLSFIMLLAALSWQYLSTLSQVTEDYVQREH
Put plainly: Inhibition of squalene synthase in rat hepatic cells. The class given is cell-based.

Usually inhibition in vivo stands for the relative decrease from the control value, in per cent. As usually defined, the IC50 is the point on the concentration scale where inhibition reaches its midpoint. On to `COc1cccc([C@H]2O[C@H](CC(=O)N3CCC(CC(=O)O)CC3)c3cccn3-c3ccc(Cl)cc32)c1OC`, for which the inhibition in vivo at 100 mg/kg in assay [1] was -11%; in assay [2], 9%; in assay [3] it was 28%; in assay [4], 4%. For the same compound, the half-maximal inhibitory concentration (IC50) in assay [5] amounted to 0.049 µM.

For the compound `COc1cccc([C@H]2O[C@H](CCC(=O)N3CCC[C@H](C(=O)O)C3)c3cccn3-c3ccc(Cl)cc32)c1OC`, the inhibition in vivo at 100 mg/kg is -21% in assay [1], 23% in assay [2], 21% in assay [3] and 9% in assay [4]. Also, the inhibition in vivo at 3 mg/kg in assay [6] was determined as 53%. Moreover, the IC50 in assay [5] amounted to 0.07 µM; in assay [7], 0.0014 µM.

`COc1cccc([C@H]2O[C@H](CCn3cc(CC(=O)O)nn3)c3cccn3-c3ccc(Cl)cc32)c1OC`: the inhibition in vivo at 100 mg/kg in assay [1] is -8%; in assay [2], 21%; in assay [3], 24%; in assay [4] it was 10%. For the same compound, the inhibition in vivo at 3 mg/kg in assay [6] came out at 66%. In addition, the concentration for half-maximal inhibition (IC50) was determined as 0.024 µM in assay [5] and 0.00051 µM in assay [7].

With `COc1cccc([C@H]2O[C@H](CCn3ccc(CC(=O)O)n3)c3cccn3-c3ccc(Cl)cc32)c1OC`, the inhibition in vivo at 100 mg/kg in assay [1] was -10%; in assay [2], 52%; in assay [3], 16%; in assay [4], 27%. In addition, the inhibition in vivo at 3 mg/kg in assay [6] turned out to be 64%. Besides, the IC50 in assay [5] is 0.058 µM; in assay [7] it was 0.0013 µM.

Turning to `COc1cccc([C@H]2O[C@H](CCn3nnc(CC(=O)O)n3)c3cccn3-c3ccc(Cl)cc32)c1OC`, the inhibition in vivo at 100 mg/kg in assay [1] was found to be 6%; in assay [2] it was 21%; in assay [3], 12%; in assay [4], 14%. For the same compound, the inhibition in vivo at 3 mg/kg in assay [6] was found to be 86%. The IC50 in assay [5] came to 0.036 µM; in assay [7], 0.0011 µM.
